Results on four compounds are retold here after ChEMBL document CHEMBL4627284, “Pyrimethamine conjugated histone deacetylase inhibitors: Design, synthesis and evidence for triple negative breast cancer selective cytotoxicity” (Bioorg Med Chem, 2020).

Active and inactive are the calls of the source. No cut-off for these calls is given here.

For one assay, the target named is Histone deacetylase 1 (Homo sapiens, UniProt Q13547). Put plainly: Inhibition of human recombinant HDAC1 using fluorogenic HDAC substrate preincubated for 30 mins followed by substrate addition and measured after 15 mins by fluorogenic assay.
Sequence of Histone deacetylase 1 (Q13547 whole entry): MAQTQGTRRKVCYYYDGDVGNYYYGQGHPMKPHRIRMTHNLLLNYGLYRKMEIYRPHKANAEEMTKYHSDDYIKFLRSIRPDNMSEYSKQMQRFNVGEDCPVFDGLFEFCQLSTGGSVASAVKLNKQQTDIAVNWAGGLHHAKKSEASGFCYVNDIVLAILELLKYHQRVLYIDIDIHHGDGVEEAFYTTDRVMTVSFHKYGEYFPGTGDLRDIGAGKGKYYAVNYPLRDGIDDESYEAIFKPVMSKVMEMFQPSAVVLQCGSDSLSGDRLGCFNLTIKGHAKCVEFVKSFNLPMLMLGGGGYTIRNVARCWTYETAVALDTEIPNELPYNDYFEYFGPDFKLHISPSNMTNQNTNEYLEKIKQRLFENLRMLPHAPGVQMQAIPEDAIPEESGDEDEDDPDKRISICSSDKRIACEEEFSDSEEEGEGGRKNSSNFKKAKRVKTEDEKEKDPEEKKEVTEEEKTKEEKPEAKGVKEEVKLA
In assay [1] the target is T1, Protein deacetylase HDAC6 (Homo sapiens, UniProt Q9UBN7).
T1 sequence (Q9UBN7 whole entry): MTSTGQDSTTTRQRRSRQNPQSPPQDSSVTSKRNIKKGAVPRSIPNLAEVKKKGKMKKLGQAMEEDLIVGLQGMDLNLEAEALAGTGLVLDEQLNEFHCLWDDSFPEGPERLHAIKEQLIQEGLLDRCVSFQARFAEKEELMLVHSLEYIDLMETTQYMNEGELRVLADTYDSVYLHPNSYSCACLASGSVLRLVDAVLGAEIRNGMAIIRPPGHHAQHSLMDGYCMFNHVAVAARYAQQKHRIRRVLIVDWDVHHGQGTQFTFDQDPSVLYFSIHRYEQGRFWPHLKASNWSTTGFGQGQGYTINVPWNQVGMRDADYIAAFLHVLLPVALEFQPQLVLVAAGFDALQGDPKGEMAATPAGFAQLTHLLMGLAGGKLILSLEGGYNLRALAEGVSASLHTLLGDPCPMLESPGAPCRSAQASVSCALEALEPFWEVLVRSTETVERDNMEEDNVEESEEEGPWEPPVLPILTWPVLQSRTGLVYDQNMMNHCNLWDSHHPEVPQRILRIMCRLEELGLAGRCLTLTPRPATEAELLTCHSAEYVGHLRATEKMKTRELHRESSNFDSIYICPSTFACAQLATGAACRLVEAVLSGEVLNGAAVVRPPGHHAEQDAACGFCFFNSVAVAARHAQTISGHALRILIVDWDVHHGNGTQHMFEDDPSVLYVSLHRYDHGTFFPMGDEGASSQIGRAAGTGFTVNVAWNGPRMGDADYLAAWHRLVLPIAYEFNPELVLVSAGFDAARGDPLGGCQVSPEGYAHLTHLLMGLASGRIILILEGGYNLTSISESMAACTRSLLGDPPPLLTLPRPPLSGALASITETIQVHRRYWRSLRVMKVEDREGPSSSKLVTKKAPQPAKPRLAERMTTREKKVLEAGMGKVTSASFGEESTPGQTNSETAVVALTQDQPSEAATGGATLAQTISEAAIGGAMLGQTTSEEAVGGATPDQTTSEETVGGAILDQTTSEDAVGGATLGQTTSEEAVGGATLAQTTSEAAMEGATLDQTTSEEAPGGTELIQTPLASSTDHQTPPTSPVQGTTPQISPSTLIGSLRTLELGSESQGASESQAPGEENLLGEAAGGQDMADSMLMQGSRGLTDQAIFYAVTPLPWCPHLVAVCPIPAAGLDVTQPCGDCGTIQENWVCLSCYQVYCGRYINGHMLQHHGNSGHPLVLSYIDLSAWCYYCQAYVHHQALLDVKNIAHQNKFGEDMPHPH
Briefly: Inhibition of human recombinant HDAC6 using fluorogenic HDAC substrate 3 preincubated for 30 mins followed by substrate addition and measured after 15 mins by fluorogenic assay.

For a further assay, the target named is T2, Histone deacetylase 8 (Homo sapiens, UniProt Q9BY41).
T2 sequence (Q9BY41 whole entry): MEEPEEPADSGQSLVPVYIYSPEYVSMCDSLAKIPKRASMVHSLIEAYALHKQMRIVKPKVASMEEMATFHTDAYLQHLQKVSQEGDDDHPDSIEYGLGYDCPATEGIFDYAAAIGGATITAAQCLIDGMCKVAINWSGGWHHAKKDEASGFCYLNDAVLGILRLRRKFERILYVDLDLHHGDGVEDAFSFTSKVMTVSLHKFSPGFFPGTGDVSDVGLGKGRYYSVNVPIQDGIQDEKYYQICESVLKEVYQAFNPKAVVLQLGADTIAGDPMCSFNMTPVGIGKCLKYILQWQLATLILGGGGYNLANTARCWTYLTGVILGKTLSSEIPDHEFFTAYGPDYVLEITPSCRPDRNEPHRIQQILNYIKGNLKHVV
Put plainly: Inhibition of human recombinant HDAC8 using fluorogenic HDAC substrate class 2A preincubated for 30 mins followed by substrate addition and measured after 15 mins by fluorogenic assay.

A further assay has as its system A549. Briefly: cells. In kind it is functional, cell-based. To be noted: Homo sapiens, A549, 72 h.
The test system of another assay is MCF7. Briefly: cells. To be noted: Homo sapiens, MCF7, 72 h. In kind it is functional, cell-based.
In assay [2] the test system is MDA-MB-231. Put plainly: cells. To be noted: Homo sapiens, MDA-MB-231, 72 h. In kind it is functional, cell-based.
For assay [3], the system named is MDA-MB-231. Briefly: Cell cycle arrest in human MDA-MB-231 cells assessed as accumulation of cells at G2 phase at 15 uM incubated for 48 hrs RNase/PI staining based flow cytometry assay. The assay is classed as functional. In short, it runs like this: (§1)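 MDA-MB-231 cells, 5*10⁶ per 10 cm plate, were grown in DMEM for 24 h and then dosed for 48 h from DMSO stocks (final DMSO 0.1%; DMSO as control). Cells were trypsinized, washed twice in cold PBS and fixed in 70% ethanol overnight at -20°C. They were treated with 200 ug/mL RNase for 30 min, stained with 50 ug/mL PI at RT for 30 min, and DNA content was read by flow cytometry.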

The subject of the next assay is Vero. Put plainly: cells. To be noted: Chlorocebus sabaeus, 72 h.
In assay [4] the target is Signal transducer and activator of transcription 3 (Homo sapiens) (UniProt P40763). Briefly: Inhibition of STAT3 in human MDA-MB-231 cells assessed as upregulation of p-p38 expression after 24 hrs by western blot analysis. The assay is classed as cell-based. In short, it runs like this:
(§2)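 MDA-MB-231 cells, 1*10⁶ per well, were grown in DMEM for 24 h, serum-starved for 24 h, then treated for 24 h from DMSO solutions (final DMSO 0.1%; DMSO control). Cells were lysed in RIPA with protease and phosphatase inhibitors and protein equalized by BCA. 20-40 µg was run on 4-20% gels and transferred to PVDF, which was blocked in 5% BSA. Primary antibodies were applied overnight and secondary for 1 h, and band intensities were quantified by infrared imaging.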
(Immunoblotting shows a protein as a band on a membrane.)

Assay [5] shares this target. Briefly: Inhibition of STAT3 in human MDA-MB-231 cells assessed as downregulation of Bcl-xL expression after 24 hrs by western blot analysis. In kind it is cell-based. A digest of the protocol: as §2
For assay [6] the target is unchanged. Put plainly: Inhibition of STAT3 in human MDA-MB-231 cells assessed as change in Bcl-2 expression at 0.8 to 1.6 uM after 24 hrs by western blot analysis. The assay is classed as cell-based. In short, it runs like this:
as §2

Assay [7] has the same target. Put plainly: Inhibition of STAT3 in human MDA-MB-231 cells assessed as slight down regulation of pSTAT3 expression at 50 to 100 uM after 24 hrs by western blot analysis. In kind it is cell-based. In short, it runs like this:
as §2

Assay [8] shares this target. Put plainly: Inhibition of STAT3 in human MDA-MB-231 cells assessed as downregulation of cyclinD1 expression at 5 to 25 uM after 24 hrs by western blot analysis. The assay is classed as cell-based. A digest of the protocol: as §2
Assay [9] deals with MDA-MB-231. Put plainly: Cell cycle arrest in human MDA-MB-231 cells assessed as accumulation of cells at G1 phase at 5 uM incubated for 48 hrs RNase/PI staining based flow cytometry assay (reference value: 64.3 %). The assay is classed as functional. In short, it runs like this: as §1
Assay [10] deals with MDA-MB-231. Put plainly: Cell cycle arrest in human MDA-MB-231 cells assessed as accumulation of cells at G2 phase at 5 uM incubated for 48 hrs RNase/PI staining based flow cytometry assay (reference value: 17.4 %). In kind it is functional. A digest of the protocol: as §1
A general note: Flow cytometry measures light scatter and fluorescence of single cells or particles in a stream.

Sequence of Signal transducer and activator of transcription 3 (Homo sapiens) (P40763 whole entry): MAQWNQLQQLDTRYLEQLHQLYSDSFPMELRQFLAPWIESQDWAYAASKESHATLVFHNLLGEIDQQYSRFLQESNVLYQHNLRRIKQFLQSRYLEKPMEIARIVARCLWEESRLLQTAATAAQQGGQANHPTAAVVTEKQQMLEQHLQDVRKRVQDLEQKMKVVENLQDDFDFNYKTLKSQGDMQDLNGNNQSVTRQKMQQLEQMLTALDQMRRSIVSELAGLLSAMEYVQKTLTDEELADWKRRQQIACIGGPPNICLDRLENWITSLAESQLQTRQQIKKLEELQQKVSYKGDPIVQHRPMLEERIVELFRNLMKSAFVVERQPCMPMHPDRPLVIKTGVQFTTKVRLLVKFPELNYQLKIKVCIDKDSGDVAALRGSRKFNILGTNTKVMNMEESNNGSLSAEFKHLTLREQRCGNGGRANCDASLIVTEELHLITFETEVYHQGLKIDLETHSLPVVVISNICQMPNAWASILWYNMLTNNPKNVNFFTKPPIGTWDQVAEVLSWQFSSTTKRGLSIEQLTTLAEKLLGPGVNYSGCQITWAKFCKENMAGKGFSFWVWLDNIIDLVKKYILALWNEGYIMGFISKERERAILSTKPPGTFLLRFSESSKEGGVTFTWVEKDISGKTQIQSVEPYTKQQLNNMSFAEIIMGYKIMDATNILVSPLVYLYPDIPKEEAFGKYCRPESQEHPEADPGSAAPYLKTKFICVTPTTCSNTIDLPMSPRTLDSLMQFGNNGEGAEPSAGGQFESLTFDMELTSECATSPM

Consider `CCc1nc(N)nc(N)c1-c1ccc(-c2cn(CCCCCCC(=O)NO)nn2)cc1`, for which the IC50 (commonly the point on the concentration scale where inhibition reaches its midpoint) on Histone deacetylase 1 was found to be 45 nM; in assay [1] it was 17 nM; at Histone deacetylase 8 it was 780 nM; in the assay with A549, 65.5 µM; with MCF7, 57.3 µM; in the assay with MDA-MB-231 [2], 12.2 µM. For the same compound, the IC50 with Vero was 40.2 µM. The result with MDA-MB-231 [3] was Active.
Turning to `O=C(CCCCCCC(=O)Nc1ccccc1)NO` [VORINOSTAT], the inhibition entry in [4] and in assay [5] was “Dose-dependent effect” throughout. The inhibition result in assay [6] was “inactive”. Besides, the inhibition result in assay [7] and in assay [8] was “Active” throughout. Besides, the Activity in the assay on MDA-MB-231 [9] was determined as 18.2%; in the assay on MDA-MB-231 [10] it was 65.1%.
Turning to `CCOC(=O)CCCCCCCn1cc(-c2ccc(-c3c(N)nc(N)nc3CC)cc2)nn1`, the IC50 in the assay with A549 was 114 µM; with MCF7, 96.6 µM; in the assay on MDA-MB-231 [2], 94.9 µM; in the assay with Vero, 113 µM.
In the case of `CCc1nc(N)nc(N)c1-c1ccc(-c2cn(CCCCCC(=O)NO)nn2)cc1`, the half-maximal inhibitory concentration (IC50) at Histone deacetylase 1 was 260 nM; in assay [1], 46 nM; at Histone deacetylase 8, 2800 nM; in the assay with MDA-MB-231 [2] it was 38.4 µM.
